Several values for one entry are separate records, joined by “and”; a condition that tells them apart may be missing. Equal values may be shown once.
Experiments:
HFF [1] = assay: Visual cytotoxicity scored on HFF cells at time of HCMV plaque enumeration; format: functional, cell-based; conditions: Homo sapiens
Procedure, shortened: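 Stationary HFF cells, uninfected cells in HCMV plaque assay plates scored by microscopic inspection at plaque enumeration (7–10 days); IC50.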

Human alphaherpesvirus 1 [2] = assay: Antiviral activity in Herpes simplex virus-1 assayed by ELISA in quadruplicate wells; format: functional, organism-based
Human betaherpesvirus 5 [3] = assay: antiviral activity in Human cytomegalovirus by plaque assay (HCMV); format: functional, organism-based
Human betaherpesvirus 5 [4] = assay: antiviral activity in Human cytomegalovirus by plaque assay given as yield; format: functional
KB = assay: cell growth inhibition was determined in KB cells in quadruplicate assays; format: functional, cell-based; conditions: Homo sapiens
L1210 [5] = assay: Antiproliferative activity in L1210 Murine Leukemia in vitro expressed as Growth rate in the presence of compound; format: functional, Mus musculus; set-up: concentration or dose not given beside the values
L1210 [6] = assay: antiproliferative activity in L1210 Murine Leukemia in vitro expressed as concentration required to decrease growth rate to 50% of control; format: functional, cell-based; conditions: Mus musculus
Procedure, shortened: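 L1210 cells in static suspension, Fischer's medium with 10% heat-inactivated horse serum; cell counts at 0, 48, 96 h over a concentration series; IC50 is the concentration lowering growth rate (treated doublings as % of control) to 50% of control.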

CCRF-CEM [7] = assay: Visual cytotoxicity scored on CEM cells at time of RT assay; conditions: Homo sapiens
CCRF-CEM [8] = assay: cytotoxicity in CEM-SS cells by [3H]Thd uptake; format: functional, cell-based; conditions: Homo sapiens
Procedure, shortened: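 [3H]dThd incorporation into acid-precipitable DNA of CEM-SS cells; IC50 from regression of % inhibition on log concentration; triplicate assays.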

CCRF-CEM [9] = assay: cytotoxicity in CEM-SS cells by visual inspection; format: functional, cell-based; conditions: Homo sapiens
Human alphaherpesvirus 1 [10] = assay: Antiviral activity as 50% inhibitory concentration against HSV-1; format: functional, organism-based
Procedure, shortened: (§1)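 Plaque reduction in HFF monolayers; HSV-1 E-377, HSV-2 MS or VZV Ellen, 20–50 PFU, 1 h adsorption at 37 °C; serial 5-fold drug dilutions in agarose overlay (extra overlay days 3 and 6 for VZV); neutral red staining at 3 days (HSV) or 10 days (VZV); plaques counted; duplicate assays.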

Human alphaherpesvirus 2 = assay: Antiviral activity as 50% inhibitory concentration against HSV-2; format: functional, organism-based; procedure, shortened: as §1
HFF [11] = assay: Cytotoxicity in human foreskin fibroblast (HFF) stationary by MTT assay; format: functional, cell-based
Procedure, shortened: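 MTT assay on stationary HFF cells; drug in half-log10 dilutions; incubated one to three population doublings in 5% CO2; viable cells read at 570 nm; % inhibition vs control; IC50 from regression; duplicate assays.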

HFF [12] = assay: Cytotoxicity in human foreskin fibroblast (HFF) stationary cells as neutral red uptake; format: functional, cell-based
Human alphaherpesvirus 3 = assay: antiviral activity as 50% inhibitory concentration against VZV; format: functional, organism-based; procedure, shortened: as §1

NC(=S)c1cn([C@@H]2O[C@H](CO)[C@@H](O)[C@@H]2F)c2ncnc(N)c12
IC50 (HFF [1]): 3.1 µM
IC50 (Human alphaherpesvirus 1 [2]): 8.7 µM
IC50 (Human betaherpesvirus 5 [3]): 0.22 µM
IC90 (Human betaherpesvirus 5 [4]): 1.5 µM
IC50 (KB): 3 µM
Growth rate (L1210 [5]): 5%
IC50 (L1210 [6]): 5 µM
IC50 (CCRF-CEM [7]): 2 µM

Nc1nc2c(ncn2COC(CO)CO)c(=O)[nH]1 [GANCICLOVIR]
IC50 (HFF [1]): > 100 µM
IC90 (Human betaherpesvirus 5 [4]): 1.6 µM
IC50 (KB): > 100 µM

N#Cc1cn([C@@H]2O[C@H](CO)[C@@H](O)[C@@H]2F)c2ncnc(N)c12
IC50 (HFF [1]): 6.8 µM
IC50 (Human alphaherpesvirus 1 [2]): 6.5 µM
IC50 (Human betaherpesvirus 5 [3]): 1 µM
IC90 (Human betaherpesvirus 5 [4]): 1.1 µM
IC50 (KB): 8.8 µM
Growth rate (L1210 [5]): 11%
IC50 (L1210 [6]): 39 µM
IC50 (CCRF-CEM [7]): 33 µM

N#Cc1c(Br)n([C@@H]2O[C@H](CO)[C@@H](O)[C@@H]2F)c2ncnc(N)c12
IC50 (HFF [1]): 21 µM
IC50 (Human alphaherpesvirus 1 [2]): > 100 µM
IC50 (Human betaherpesvirus 5 [3]): 12 µM
IC90 (Human betaherpesvirus 5 [4]): 7 µM
IC50 (KB): 144 µM
Growth rate (L1210 [5]): 21%
IC50 (L1210 [6]): 66 µM
IC50 (CCRF-CEM [7]): 33 µM

N#Cc1c(Br)n([C@H]2O[C@H](CO)[C@@H](O)[C@@H]2F)c2ncnc(N)c12
IC50 (HFF [1]): 55 µM
IC50 (Human alphaherpesvirus 1 [2]): > 100 µM
IC50 (Human betaherpesvirus 5 [3]): 3.2 µM
IC90 (Human betaherpesvirus 5 [4]): > 100 µM
IC50 (KB): > 150 µM
Growth rate (L1210 [5]): 45%
IC50 (L1210 [6]): 90 µM
IC50 (CCRF-CEM [7]): > 100 µM

NC(=O)c1cn([C@@H]2O[C@H](CO)[C@@H](O)[C@@H]2F)c2ncnc(N)c12
IC50 (CCRF-CEM [8]): 0.193 µM
IC50 (CCRF-CEM [9]): 0.4 µM
IC50 (HFF [1]): 5.5 µM
IC50 (Human alphaherpesvirus 1 [10]): 0.03 µM and 0.0037 µM
IC50 (Human alphaherpesvirus 1 [2]): 0.47 µM
IC50 (Human alphaherpesvirus 2): 0.03 µM
IC50 (Human betaherpesvirus 5 [3]): 0.025 µM
IC90 (Human betaherpesvirus 5 [4]): 0.075 µM
IC50 (HFF [11]; Homo sapiens, HFF): 0.13 µM
IC50 (HFF [11]; hff): 0.16 µM
IC50 (HFF [12]): 6.7 µM
IC50 (KB): 1.9 µM
Growth rate (L1210 [5]): 9%
IC50 (L1210 [6]): 3.2 µM
IC50 (Human alphaherpesvirus 3): 0.003 µM
IC50 (CCRF-CEM [7]): 0.4 µM

Cc1cn([C@H]2C[C@H](N=[N+]=[N-])[C@@H](CO)O2)c(=O)[nH]c1=O [ZIDOVUDINE]
IC50 (HFF [1]): > 100 µM

N#Cc1cn([C@H]2O[C@H](CO)[C@@H](O)[C@@H]2F)c2ncnc(N)c12
IC50 (HFF [1]): 100 µM
IC50 (Human alphaherpesvirus 1 [2]): 46 µM
IC50 (Human betaherpesvirus 5 [3]): 16 µM
IC90 (Human betaherpesvirus 5 [4]): 100 µM
IC50 (KB): > 100 µM
Growth rate (L1210 [5]): 98%
IC50 (CCRF-CEM [7]): > 100 µM
